This is an account of results in ChEMBL document CHEMBL4825702, “5-Aminonaphthalene derivatives as selective nonnucleoside nuclear receptor binding SET domain-protein 2 (NSD2) inhibitors for the treatment of multiple myeloma” (Eur J Med Chem, 2021).

Each structure is given as a SMILES string. pIC50: −log10 of the molar value. Activity calls are given as the source filed them. The calls are words filed in the database; no cut-off is given here.

One data set relates to MV4-11. Description: cells. The conditions noted are these: Homo sapiens, MV4-11, 72 h, read-out: Activity.
The test system of the next data set is OPM-2. Description: Antiproliferative activity against human OPM-2 cells assessed as reduction in cell viability incubated for 6 days by CCK8 assay.
In data set [1] the test system is RS4-11. Kind of data set: Antitumor activity against human RS4-11 cells xenografted in SCID mouse assessed as tumor growth inhibition at 50 mg/kg, ip qd administered consecutively for 21 days relative to control. The conditions noted are these: RS4-11, ip, 504 h, read-out: TGI.
Data set [2] can be described thus: MRT in CD-1 mouse at 2 mg/kg, iv measured up to 24 hrs by LC-MS/MS. The conditions noted are these: in vivo. Format: ADME, organism-based. Summed up: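 CD-1 mice dosed at 2 mg/kg i.p. or i.v., n = 3 per group. Blood sampled at 0, 0.083, 0.25, 0.5, 1, 2, 4, 6, 8 and 24 h and spun for plasma. Internal standard added, deproteinized with methanol/acetonitrile (1:1), supernatant diluted and analysed by LC/MS/MS.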

Data set [3] deals with Histone-lysine N-methyltransferase SETD2 (Homo sapiens, UniProt Q9BYW2). Kind of data set: Inhibition of SETD2 (unknown origin) using SAM as substrate preincubated for 10 mins followed by substrate addition measured after 4 hrs by AlphaLISA method.
In data set [4] the test system is RS4-11. Kind of data set: cells. The conditions noted are these: Homo sapiens, RS4-11, 72 h, read-out: Activity.
A short description of data set [5]: Half life in CD-1 mouse at 2 mg/kg, ip measured up to 24 hrs by LC-MS/MS. The class given is ADME, organism-based. The conditions noted are these: in vivo. The gist of the method:
(§1)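 CD-1 mice given a single 2 mg/kg dose i.p. or i.v. (n = 3 per group). Blood sampled at 0, 0.083, 0.25, 0.5, 1, 2, 4, 6, 8 and 24 h and centrifuged for plasma, with internal standard added. Plasma deproteinized with methanol/acetonitrile (1:1), supernatant diluted with acetonitrile/water, and compound measured by LC/MS/MS.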

Data set [6] concerns the target Histone-arginine methyltransferase CARM1 (Homo sapiens, UniProt Q86X55). Kind of data set: Inhibition of PRMT4 (unknown origin) using SAM as substrate preincubated for 10 mins followed by substrate addition measured after 4 hrs by AlphaLISA method.
Data set [7] has as its target Histone-lysine N-methyltransferase, H3 lysine-36 specific (Homo sapiens, UniProt Q96L73). Description: Inhibition of NSD1 (unknown origin) using SAM as substrate preincubated for 10 mins followed by substrate addition measured after 4 hrs by AlphaLISA method.
The test system of data set [8] is RS4-11. Kind of data set: Induction of apoptosis in human RS4-11 cells incubated for 72 hrs by annexin-V/FITC and propidium iodide staining based flow cytometry analysis. The conditions noted are these: dose 5-10 µM. Format: functional, cell-based.
Data set [9] can be described thus: AUC in CD-1 mouse at 2 mg/kg, iv measured up to 24 hrs by LC-MS/MS. Format: ADME, organism-based. Details: route intravenous, dose 2 mg/kg, time <=24. The conditions noted are these: in vivo. Summed up: as §1
Data set [10] addresses Histone-lysine N-methyltransferase NSD2 (Homo sapiens, UniProt O96028, E1009K). Description: Inhibition of NSD2 E1009K mutant (unknown origin) using SAM as substrate preincubated for 10 mins followed by substrate addition measured after 4 hrs by AlphaLISA method.

Chain of Histone-lysine N-methyltransferase SETD2 (Q9BYW2 whole entry): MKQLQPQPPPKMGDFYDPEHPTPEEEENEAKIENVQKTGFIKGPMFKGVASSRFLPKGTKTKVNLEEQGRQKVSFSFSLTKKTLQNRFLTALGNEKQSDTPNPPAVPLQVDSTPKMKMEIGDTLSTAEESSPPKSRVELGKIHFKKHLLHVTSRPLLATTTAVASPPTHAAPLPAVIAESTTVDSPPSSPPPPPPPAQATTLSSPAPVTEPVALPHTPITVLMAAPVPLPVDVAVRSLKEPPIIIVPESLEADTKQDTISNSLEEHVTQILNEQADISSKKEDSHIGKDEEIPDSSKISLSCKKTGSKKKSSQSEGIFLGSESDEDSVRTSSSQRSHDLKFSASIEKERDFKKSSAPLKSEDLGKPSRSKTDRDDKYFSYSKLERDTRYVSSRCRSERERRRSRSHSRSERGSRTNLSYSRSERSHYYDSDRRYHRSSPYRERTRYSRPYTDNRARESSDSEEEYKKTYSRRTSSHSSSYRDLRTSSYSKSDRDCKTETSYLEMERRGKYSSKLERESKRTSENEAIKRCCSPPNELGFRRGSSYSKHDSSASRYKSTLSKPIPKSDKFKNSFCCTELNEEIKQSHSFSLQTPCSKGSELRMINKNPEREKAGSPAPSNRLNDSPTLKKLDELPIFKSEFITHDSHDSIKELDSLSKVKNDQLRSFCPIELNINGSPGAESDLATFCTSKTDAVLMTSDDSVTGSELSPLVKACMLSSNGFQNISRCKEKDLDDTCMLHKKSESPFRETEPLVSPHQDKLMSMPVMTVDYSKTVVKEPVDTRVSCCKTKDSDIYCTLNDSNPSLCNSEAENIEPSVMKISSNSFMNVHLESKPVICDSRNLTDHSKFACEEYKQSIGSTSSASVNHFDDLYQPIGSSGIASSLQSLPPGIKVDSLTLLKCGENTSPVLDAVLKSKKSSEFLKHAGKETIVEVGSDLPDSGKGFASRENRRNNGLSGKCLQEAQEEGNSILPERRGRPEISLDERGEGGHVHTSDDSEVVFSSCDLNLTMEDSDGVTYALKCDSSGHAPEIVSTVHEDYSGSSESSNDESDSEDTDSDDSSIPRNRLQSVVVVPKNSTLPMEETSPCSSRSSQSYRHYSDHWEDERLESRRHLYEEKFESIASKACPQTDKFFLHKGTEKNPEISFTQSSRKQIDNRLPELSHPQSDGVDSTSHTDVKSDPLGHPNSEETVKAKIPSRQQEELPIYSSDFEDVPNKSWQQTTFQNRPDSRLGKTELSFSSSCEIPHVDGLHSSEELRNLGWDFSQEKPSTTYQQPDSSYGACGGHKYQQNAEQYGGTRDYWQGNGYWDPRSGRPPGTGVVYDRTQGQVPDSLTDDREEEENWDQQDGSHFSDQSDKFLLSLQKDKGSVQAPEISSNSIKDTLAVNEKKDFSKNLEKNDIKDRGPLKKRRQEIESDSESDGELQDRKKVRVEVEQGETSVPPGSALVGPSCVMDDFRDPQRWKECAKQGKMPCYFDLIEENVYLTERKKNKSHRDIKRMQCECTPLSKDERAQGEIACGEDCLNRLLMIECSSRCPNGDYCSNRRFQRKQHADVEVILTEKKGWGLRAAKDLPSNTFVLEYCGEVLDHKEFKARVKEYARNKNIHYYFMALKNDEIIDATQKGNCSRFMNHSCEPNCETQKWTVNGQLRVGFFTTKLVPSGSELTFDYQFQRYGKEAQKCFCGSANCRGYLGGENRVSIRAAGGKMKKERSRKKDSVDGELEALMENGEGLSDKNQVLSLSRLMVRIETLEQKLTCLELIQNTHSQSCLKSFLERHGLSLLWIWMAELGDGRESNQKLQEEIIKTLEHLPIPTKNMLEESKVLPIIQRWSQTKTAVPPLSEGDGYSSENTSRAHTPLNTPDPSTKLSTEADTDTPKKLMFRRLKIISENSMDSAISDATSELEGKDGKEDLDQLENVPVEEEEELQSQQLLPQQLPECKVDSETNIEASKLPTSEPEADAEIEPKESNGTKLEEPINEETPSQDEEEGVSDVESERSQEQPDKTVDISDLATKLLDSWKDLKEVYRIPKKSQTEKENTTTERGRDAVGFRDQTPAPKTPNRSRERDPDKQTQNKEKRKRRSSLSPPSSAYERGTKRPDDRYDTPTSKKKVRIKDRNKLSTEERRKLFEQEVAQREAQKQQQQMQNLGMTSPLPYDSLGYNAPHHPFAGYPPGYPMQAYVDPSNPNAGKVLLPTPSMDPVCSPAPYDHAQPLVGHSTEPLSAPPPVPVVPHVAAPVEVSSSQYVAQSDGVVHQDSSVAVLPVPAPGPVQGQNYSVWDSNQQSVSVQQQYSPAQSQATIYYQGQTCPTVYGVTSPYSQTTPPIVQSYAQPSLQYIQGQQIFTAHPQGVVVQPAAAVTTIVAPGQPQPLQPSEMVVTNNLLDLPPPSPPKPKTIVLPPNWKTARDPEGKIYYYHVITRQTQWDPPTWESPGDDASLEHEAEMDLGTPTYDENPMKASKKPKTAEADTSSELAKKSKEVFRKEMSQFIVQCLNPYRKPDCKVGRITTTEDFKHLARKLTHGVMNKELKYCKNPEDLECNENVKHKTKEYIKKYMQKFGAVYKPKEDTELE
Chain of Histone-arginine methyltransferase CARM1 (Q86X55 whole entry): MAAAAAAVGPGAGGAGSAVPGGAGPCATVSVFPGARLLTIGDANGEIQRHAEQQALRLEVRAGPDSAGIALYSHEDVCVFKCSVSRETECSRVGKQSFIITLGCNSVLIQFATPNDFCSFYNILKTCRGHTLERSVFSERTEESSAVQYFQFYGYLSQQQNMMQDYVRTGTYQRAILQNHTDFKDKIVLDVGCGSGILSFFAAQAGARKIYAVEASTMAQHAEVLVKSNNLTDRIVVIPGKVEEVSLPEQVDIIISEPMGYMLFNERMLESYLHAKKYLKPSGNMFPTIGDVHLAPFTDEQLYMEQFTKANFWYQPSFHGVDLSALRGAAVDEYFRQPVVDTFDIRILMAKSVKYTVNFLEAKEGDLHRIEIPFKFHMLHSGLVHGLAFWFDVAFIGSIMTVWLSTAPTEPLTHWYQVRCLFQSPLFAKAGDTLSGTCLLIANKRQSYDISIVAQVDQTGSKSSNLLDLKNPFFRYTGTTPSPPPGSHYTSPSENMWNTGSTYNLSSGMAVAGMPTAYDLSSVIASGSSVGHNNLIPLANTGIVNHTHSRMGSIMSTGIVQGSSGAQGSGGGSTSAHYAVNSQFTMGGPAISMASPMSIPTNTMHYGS
Chain of Histone-lysine N-methyltransferase NSD2 (O96028 whole entry, looked up, stated change not applied): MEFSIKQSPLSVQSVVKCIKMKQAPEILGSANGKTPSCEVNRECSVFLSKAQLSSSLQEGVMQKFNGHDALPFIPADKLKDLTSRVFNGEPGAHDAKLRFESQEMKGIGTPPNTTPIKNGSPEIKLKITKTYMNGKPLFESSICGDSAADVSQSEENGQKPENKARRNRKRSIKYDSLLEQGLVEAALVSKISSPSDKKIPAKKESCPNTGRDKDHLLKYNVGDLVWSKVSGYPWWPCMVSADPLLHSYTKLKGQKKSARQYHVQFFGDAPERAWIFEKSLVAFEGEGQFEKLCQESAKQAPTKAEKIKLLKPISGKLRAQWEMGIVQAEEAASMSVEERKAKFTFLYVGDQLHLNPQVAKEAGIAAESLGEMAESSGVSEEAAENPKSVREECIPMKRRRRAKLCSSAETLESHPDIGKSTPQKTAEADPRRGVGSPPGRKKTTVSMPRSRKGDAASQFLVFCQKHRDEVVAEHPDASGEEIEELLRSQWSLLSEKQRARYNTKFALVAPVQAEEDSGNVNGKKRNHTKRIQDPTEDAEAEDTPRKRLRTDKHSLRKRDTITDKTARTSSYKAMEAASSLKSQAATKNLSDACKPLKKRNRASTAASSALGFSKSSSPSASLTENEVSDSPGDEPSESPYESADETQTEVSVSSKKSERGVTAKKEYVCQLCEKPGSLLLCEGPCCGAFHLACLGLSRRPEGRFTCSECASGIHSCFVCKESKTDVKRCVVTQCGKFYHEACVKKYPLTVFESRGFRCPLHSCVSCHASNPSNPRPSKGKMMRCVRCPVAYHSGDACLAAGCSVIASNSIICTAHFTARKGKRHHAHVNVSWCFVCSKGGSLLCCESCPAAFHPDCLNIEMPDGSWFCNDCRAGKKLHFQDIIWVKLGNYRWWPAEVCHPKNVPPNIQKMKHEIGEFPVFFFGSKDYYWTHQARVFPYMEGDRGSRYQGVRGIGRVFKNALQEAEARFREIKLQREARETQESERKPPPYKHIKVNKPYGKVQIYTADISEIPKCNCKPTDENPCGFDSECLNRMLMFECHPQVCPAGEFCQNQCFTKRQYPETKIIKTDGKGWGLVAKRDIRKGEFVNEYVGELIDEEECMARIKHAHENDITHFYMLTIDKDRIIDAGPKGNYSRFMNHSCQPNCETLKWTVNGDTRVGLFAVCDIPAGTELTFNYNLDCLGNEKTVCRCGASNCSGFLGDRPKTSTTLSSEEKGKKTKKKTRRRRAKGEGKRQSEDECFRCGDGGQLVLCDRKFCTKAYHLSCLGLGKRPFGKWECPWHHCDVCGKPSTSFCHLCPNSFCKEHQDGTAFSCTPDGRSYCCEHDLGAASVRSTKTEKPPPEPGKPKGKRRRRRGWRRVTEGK

As for `Cl.Nc1cccc2c(S(=O)(=O)NCc3ccccc3)cccc12`, the viability at 10 µM in the data set on MV4-11 came to 94%; in the data set on RS4-11 [4], 3.53%. Further, the outcome in the data set with OPM-2 was Active. In the data set on RS4-11 [1], the inhibition in vivo at 50 mg/kg is 37.2%. Also, the mean residence time (MRT) in data set [2] is 23.8 min. The negative logarithm of the IC50 (pIC50) was < 4.70 in [3], < 4.70 in data set [6], < 4.70 in [7] and 5.51 in data set [10]. This compound also gave a half-life in data set [5] of 33.6 min. For the same compound, the Activity result with RS4-11 [8] is “Dose-Dependent Effect”. In addition, the AUC at 24 h in [9] was 204 ng·h/mL.
